Drawing on the RNAGym collection of RNA variant scans (doi:10.1126/science.aae0568), this text covers yeast fitness for 167 variants.

Sequences and labels used below:
B1: tRNA (parent)
chain: GUUCCGUUGGCGUAAUGGUAACGCGUCUCCCUCCUAAGGAGAAGACUGCGGGUUCGAGUCCCGUACGGAACG

This sample holds only a part of the variants without activity. A value given as a limit tells only on which side of the number the result lay.

Variants of B1 are the subject of this data set. The data set can be described thus: yeast fitness relative to wild type (ratio to wild type); higher = fitter; tRNA-Arg(CCU), competitive growth, 37 C, YPD. The method in brief: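 Variants of the tRNA-Arg(CCU) gene, chemically synthesised with a 3% per-site mutation rate at 69 sites, were placed at the native genomic locus in Saccharomyces cerevisiae. The pooled strains were competed in YPD at 37°C for 24 hours in six parallel replicates. Gene amplicons from the start population and from each end population were read by 100-nucleotide paired-end sequencing. Darwinian fitness relative to wild type came from changes in genotype frequencies; genotypes needed ≥ 100 starting reads, and estimates < 0.5 were set to 0.5.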
As for C27G A43C C66A, the yeast fitness was at most 0.5. The result for C27G A42C C55A reads 0.682; that for C27G A37G A57C G68C A69C, at most 0.5. The result for C27A A65U G67C reads 0.613; that for C27G C46U A69C, 0.735; that for C27G C34A C46G C55A, at most 0.5. As to C27G A36G A70U, the yeast fitness is at most 0.5. The same measure for C27A C31A G52A U54C G58C A70G: at most 0.5; for C27G A40G G51A: 0.541.

As for C27A G41C A43C A69U, the yeast fitness is at most 0.5. Consider C27A C66A, for which the yeast fitness amounted to 0.565.

In the case of C27A C66G, the yeast fitness was determined as 0.673. The result for C27A C66U reads 0.868. The result for C27G A42U A43U reads 0.594; that for C27G C30U G39C A40U G44C U47A G48A U53C C60A, at most 0.5; that for C27G C30G U64G, at most 0.5. On to C27A C33U A42U, for which the yeast fitness was at most 0.5. The result for C27G A69C reads 0.654. The same measure for C27G A69G: 0.652; for C27A C29U A40G: at most 0.5; for C27A U47C U64C A70C: 0.535. For the variant C27A U47A G56C A69C, the yeast fitness is 0.894. For C27G C31U U53C, the yeast fitness stood at 0.573. Consider C27A C34U C62U U64C, for which the yeast fitness is at most 0.5. As to C27A A45C G50C A65C, the yeast fitness was at most 0.5. The result for C27G A42C C62G reads 0.561; that for C27G A43U C55G, at most 0.5. The result for C27A G38C A40U U53A reads at most 0.5; that for C27A C29A, 0.589.

For C27A C29U, the yeast fitness was determined as 0.766. The same measure for U26G U35A: 0.589.

As to U26G U35C, the yeast fitness is 0.657. The result for C27A C30A C66A reads 0.561.

As for C27G A37C A40G C46U, the yeast fitness came to 0.578. Consider C27G C29A A43U, for which the yeast fitness is at most 0.5.

As to C27G C31U C60A, the yeast fitness worked out at 0.602. The same measure for C27G A57U U59C: 0.508; for C27G A43C: 0.611.

As to C27A A42U G67C A69C, the yeast fitness is 0.726. The result for C27G A40U C55U reads at most 0.5. The same measure for C27G C33G G39A C46U C61U A69U: 0.585. The same measure for C27A C30G: 0.634; for C27A C30U: 0.7; for C27G A42G A69U: at most 0.5.

For the variant C27G A36G, the yeast fitness stood at 0.542. As to C27G A36U, the yeast fitness was determined as 0.666. The same measure for C27A C29U C46A: 0.684; for C27G C34G A57G G67C A69U: at most 0.5; for C27G A37U C49G U64C A69C: at most 0.5.

With C27A U35C A57C, the yeast fitness was found to be 0.619. The same measure for C27A U64C: 0.943. Take C27A A36C A40G C62A: the yeast fitness was at most 0.5. Take C27G A42C G50C G56A C66G: the yeast fitness is at most 0.5. The result for C27G C33U A40G C49U A69C reads 0.703. The same measure for C27A A45C: 0.796; for C27A A45G: 0.874; for C27A C60G: 0.657. The result for C27A C34G G38A G63C reads at most 0.5; that for C27A G41C A43C, 0.504. Turning to C27G C31A A70C, the yeast fitness was determined as 0.539. The same measure for C27G C29U A37G A45G C60A G68A: at most 0.5. The result for C27G A43G C49U reads 0.59. As for C27G C33G G51C C60U C61U, the yeast fitness was at most 0.5. For C27A G56A A65U C66A, the yeast fitness is at most 0.5. The result for U26G G44A reads 0.87; that for C27A G39C A57U, at most 0.5. The result for C27G A36G A40G A69U reads at most 0.5; that for C27G A36G A40G A69C, at most 0.5; that for C27A C33A A42U, 0.619. As to U26G G67A, the yeast fitness worked out at 0.81.

As for C27A A45G G68C, the yeast fitness was at most 0.5.

U26G G44A A69U: the yeast fitness stood at 0.673.

Consider C27G C33U G44C C49U, for which the yeast fitness is at most 0.5.

Turning to C27A A45C G68A, the yeast fitness is 0.619. The same measure for C27A A45U G56A C60U: at most 0.5; for C27G C46G U53G G58C G68A: at most 0.5. The same measure for C27A A42G: 0.791; for C27A A42C: 0.751. Regarding C27G A36G G63C C66U, the yeast fitness was at most 0.5. For C27A A43C C60A, the yeast fitness is at most 0.5. The result for C27A C55U A57C C61A C62G reads at most 0.5; that for C27G C33A A65U, at most 0.5. The same measure for U26G U35A G41A C46U G68A: at most 0.5. The same measure for C27G C46G U53G G58C C61A: at most 0.5; for C27G A42U G52A: at most 0.5. As for C27G C31A G58C, the yeast fitness is at most 0.5. The same measure for C27A U54A: 0.727; for C27A U54C: 0.991. The same measure for C27G A37C: 0.911; for C27G C31U C46G G51C: at most 0.5. The same measure for C27A C31A A37C C46G: at most 0.5; for C27G A45U A70C: 0.614; for C27G C29A C62U: 0.647.

Regarding C27A A45C G56C C60U G68U, the yeast fitness is at most 0.5. The same measure for C27A A57C: 0.669; for C27A A57U: 0.737; for C27A A57G: 0.787.

For C27A U53A G58C A70C, the yeast fitness was found to be 0.57. The same measure for C27G C31U A42G U53C: at most 0.5; for C27G C34A C60A: 0.551. The same measure for C27G C30U A42U: 0.651. The result for C27A G52A reads 0.619; that for C27G C33A U47A, at most 0.5. For the variant C27G A65U G68U, the yeast fitness came out at 0.583. The result for U26G U28A U53A reads at most 0.5; that for C27G A36U C46U G67A, 0.54; that for C27A C29U C61U, at most 0.5. The result for C27G C31U U53C C66A reads at most 0.5; that for C27A A42U G67C, 0.613; that for U26G U28A, 0.62. The same measure for C27A C46U G52A: 0.644; for C27A C31G A65U A70G: at most 0.5; for C27A C33A C46A G63C: at most 0.5. On to C27G A42G, for which the yeast fitness is 0.607. The result for C27G A42C reads 0.586; that for U26G G41A, 0.794; that for C27A A36U A37U A65G, at most 0.5. The same measure for C27G A40U A57U C66A: at most 0.5. The result for C27A C31G A45C C55U reads at most 0.5. On to C27G A36U G39C G68C, for which the yeast fitness was determined as 0.533. With C27A A43C U47C, the yeast fitness was 0.594. In the case of C27G C30G A43C, the yeast fitness was at most 0.5. The result for C27A C30A U35C C46G reads at most 0.5; that for C27A G44C G51A, at most 0.5. Take C27G C46A G51A: the yeast fitness turned out to be 0.525. In the case of C27A A40G A42U C61G, the yeast fitness is at most 0.5.

As for C27G A65C, the yeast fitness is 0.641. The result for C27A C31G A57C U64A G68A reads at most 0.5. As for C27G C33G G41A A65C, the yeast fitness is at most 0.5.

Consider C27A A69C, for which the yeast fitness was found to be 0.875. Consider C27G C31G A69U, for which the yeast fitness is at most 0.5.

For C27A U47A G56C, the yeast fitness amounted to 0.694. For the variant C27A U35C A42U C55A, the yeast fitness is at most 0.5. The result for C27A U59A reads 0.876; that for C27A A65G, 1.02; that for C27A A65C, 0.878. As for C27A U47G A69C, the yeast fitness was at most 0.5. In the case of C27G A37C G52C, the yeast fitness is at most 0.5. The same measure for C27G A37G A70C: 0.533; for U26G G44C G58A G68C: 0.529.

As to U26G G56A G68U A69U, the yeast fitness is at most 0.5. In the case of C27G C29A G52C, the yeast fitness was at most 0.5. The result for C27A G38C G68U reads at most 0.5. Turning to C27A C31G, the yeast fitness came to 0.957. The same measure for C27A C46U A70U: 0.733. As for C27A A37C A43G C55G, the yeast fitness was at most 0.5.

As to C27G C29G C46A A65G C66U, the yeast fitness was at most 0.5. The result for C27A C30G C49U G56C C66U reads at most 0.5; that for C27A G41A U47A, at most 0.5; that for C27A G68A, 0.787.

Take C27A G68U: the yeast fitness came out at 0.805. The result for C27A G44C U59A reads at most 0.5; that for C27G C31U C49G G58C, at most 0.5. The result for C27G A37G U53A reads 0.632; that for U26G U32A G63A, at most 0.5. The result for U26G C66G reads 0.677; that for C27G A42G U64C, at most 0.5. In the case of C27A U32G C62U A70C, the yeast fitness turned out to be 0.547. The same measure for C27A C30U C33G A37C A57U: at most 0.5. The same measure for C27A U53G: 0.651; for C27G C31A C33G C49U G58C: at most 0.5.

For C27G C29G G51C, the yeast fitness was at most 0.5.

For C27A C34G A42G G50A C62G, the yeast fitness was at most 0.5. C27A C49U: the yeast fitness was 0.826.

With C27A C49A, the yeast fitness worked out at 0.749. The result for C27G A45U G67A reads at most 0.5; that for C27G A43U U59G G68C, at most 0.5.
